From ChEMBL document CHEMBL1135248, “Synthesis and evaluation of pseudopeptide analogues of a specific CXCR4 inhibitor, T140: the insertion of an (E)-alkene dipeptide isostere into the betaII'-turn moiety” (Bioorg Med Chem Lett, 2002)
Where “and” joins values, the source holds several entries; their conditions need not be identical. Equal values may be shown once.

Tests used:
[1] = system: MT4; assay: Cytotoxicity based on the reduction of the viability of mock-infected MT-4 cells using the MTT method; type: functional, Homo sapiens
In short: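 Mock-infected MT-4 cells were exposed to compound. Loss of viability was read by the MTT method, and CC50 was derived. Values are the mean of at least three experiments.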

[2] = system: MT4; assay: Anti-HIV activity based on the protection against HIV-induced cytopathogenicity in MT-4 cells using MTT method; type: functional, cell-based, Homo sapiens
In short: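 MT-4 cells challenged with the X4 strain HIV-1 IIIB. Protection from virus-induced cytopathogenicity was read by the MTT method, and EC50 was derived. Values are the mean of at least three experiments.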

[3] = Selectivity index (SI) is determined as the ratio of CC50/EC50; type: functional
In short: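 Ratio of CC50 to EC50, both taken from MTT read-outs in MT-4 cells: mock-infected cells for CC50 and HIV-1 IIIB-infected cells for EC50. Each value is the mean of at least three experiments.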

[4] = biological target: T1, C-X-C chemokine receptor type 4 (Homo sapiens, UniProt P61073); assay: (§1) Inhibitory activity based on the inhibition of [Ca2+] mobilization induced by human SDF-1alpha stimulation through CXCR4
T1 sequence (P61073 whole entry): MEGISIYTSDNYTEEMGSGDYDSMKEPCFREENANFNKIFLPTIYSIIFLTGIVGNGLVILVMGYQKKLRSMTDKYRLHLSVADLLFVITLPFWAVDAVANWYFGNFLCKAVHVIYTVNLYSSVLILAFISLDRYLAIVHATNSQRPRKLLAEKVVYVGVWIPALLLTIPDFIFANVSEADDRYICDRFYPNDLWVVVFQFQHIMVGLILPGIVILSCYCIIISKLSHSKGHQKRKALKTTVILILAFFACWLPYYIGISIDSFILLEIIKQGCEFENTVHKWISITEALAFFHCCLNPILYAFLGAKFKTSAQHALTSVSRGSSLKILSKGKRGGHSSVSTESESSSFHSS
In short: (§2)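 CHO cells transfected with CXCR4 were loaded with Fura-2-AM for 1–2 h and then pretreated with analogue. Recombinant human SDF-1α was added 3 min later. [Ca2+]i rise was measured spectrofluorometrically by a modified Fura-2 method, and IC50 was derived from inhibition of mobilization. Values are the mean of two experiments.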

[5] = biological target: T1, C-X-C chemokine receptor type 4; assay: as §1; in short: as §2; remark: listed apart in the source

| Structure (SMILES) | CC50 ([1]; Homo sapiens, MT4) [nM] | SI [3] | also measured |
| --- | --- | --- | --- |
| C[C@H]1/C=C\[C@@H](CCCCN)NC(=O)[C@H](CCCCN)NC(=O)[C@H](CCCN=C(N)N)NC(=O)[C@H](Cc2ccc(O)cc2)NC(=O)[C@@H](NC(=O)[C@H](CSCc2ccccc2)NC(=O)[C@H](CCCN=C(N)N)NC(=O)[C@@H](N)CCCN=C(N)N)CSSC[C@@H](C(=O)N[C@@H](CCCN=C(N)N)C(N)=O)NC(=O)[C@H](CCCNC(N)=O)NC(=O)[C@H](CCCN=C(N)N)NC(=O)[C@H](Cc2ccc(O)cc2)NC1=O | 54000 | – | CC50 [1]: 59000 nM |
| Nc1ccn([C@H]2CC[C@@H](CO)O2)c(=O)n1 [ZALCITABINE] | 48000 | 1500 | EC50 ([2]; Homo sapiens, MT4): 33 nM |
| C[C@H]1/C=C\[C@@H](CCCCN)NC(=O)[C@H](CCCCN)NC(=O)[C@@H](CCCN=C(N)N)NC(=O)[C@H](Cc2ccc(O)cc2)NC(=O)[C@@H](NC(=O)[C@H](CSCc2ccccc2)NC(=O)[C@H](CCCN=C(N)N)NC(=O)[C@@H](N)CCCN=C(N)N)CSSC[C@@H](C(=O)N[C@@H](CCCN=C(N)N)C(N)=O)NC(=O)C(CCCNC(N)=O)NC(=O)[C@@H](CCCN=C(N)N)NC(=O)[C@H](Cc2ccc(O)cc2)NC1=O (stereo partly specified) | – | 810 and 1300 | – |
| C[C@H]1/C=C\[C@@H](CCCCN)NC(=O)[C@H](CCCCN)NC(=O)[C@H](CCCNC(=N)N)NC(=O)[C@H](Cc2ccc(O)cc2)NC(=O)[C@@H](NC(=O)[C@H](Cc2ccc3ccccc3c2)NC(=O)[C@H](CCCNC(=N)N)NC(=O)[C@@H](N)CCCN=C(N)N)CSSC[C@@H](C(=O)N[C@@H](CCCNC(=N)N)C(=O)O)NC(=O)[C@H](CCCNC(N)=O)NC(=O)[C@H](CCCNC(=N)N)NC(=O)[C@H](Cc2ccc(O)cc2)NC1=O | – | – | IC50 [4]: 7.3 nM; IC50 [5]: 6.9 nM |
| C[C@H]1/C=C\[C@@H](CCCCN)NC(=O)[C@H](CCCCN)NC(=O)[C@@H](CCCN=C(N)N)NC(=O)[C@H](Cc2ccc(O)cc2)NC(=O)[C@@H](NC(=O)[C@H](CSC23C[C@H]4C[C@@H](C2)C[C@@H](C3)C4)NC(=O)[C@H](CCCN=C(N)N)NC(=O)[C@@H](N)CCCN=C(N)N)CSSC[C@@H](C(=O)N[C@@H](CCCN=C(N)N)C(N)=O)NC(=O)C(CCCNC(N)=O)NC(=O)[C@@H](CCCN=C(N)N)NC(=O)[C@H](Cc2ccc(O)cc2)NC1=O (stereo partly specified) | – | 6900 and 3300 | – |
| C[C@H]1/C=C\[C@@H](CCCCN)NC(=O)[C@H](CCCCN)NC(=O)[C@@H](CCCN=C(N)N)NC(=O)[C@H](Cc2ccc(O)cc2)NC(=O)[C@@H](NC(=O)[C@H](Cc2c[nH]c3ccccc23)NC(=O)[C@H](CCCN=C(N)N)NC(=O)[C@@H](N)CCCN=C(N)N)CSSC[C@@H](C(=O)N[C@@H](CCCN=C(N)N)C(N)=O)NC(=O)C(CCCNC(N)=O)NC(=O)[C@@H](CCCN=C(N)N)NC(=O)[C@H](Cc2ccc(O)cc2)NC1=O (stereo partly specified) | – | 15000 and 20000 | – |
| C[C@H]1/C=C\[C@@H](CCCCN)NC(=O)[C@H](CCCCN)NC(=O)[C@H](CCCN=C(N)N)NC(=O)[C@H](Cc2ccc(O)cc2)NC(=O)[C@@H](NC(=O)[C@H](Cc2c[nH]c3ccccc23)NC(=O)[C@H](CCCN=C(N)N)NC(=O)[C@@H](N)CCCN=C(N)N)CSSC[C@@H](C(=O)N[C@@H](CCCN=C(N)N)C(=O)O)NC(=O)[C@H](CCCNC(N)=O)NC(=O)[C@H](CCCN=C(N)N)NC(=O)[C@H](Cc2ccc(O)cc2)NC1=O | 100000 | – | – |
| C[C@H]1/C=C\[C@@H](CCCCN)NC(=O)[C@H](CCCCN)NC(=O)[C@@H](CCCN=C(N)N)NC(=O)[C@H](Cc2ccc(O)cc2)NC(=O)[C@@H](NC(=O)[C@H](Cc2ccc3ccccc3c2)NC(=O)[C@H](CCCN=C(N)N)NC(=O)[C@@H](N)CCCN=C(N)N)CSSC[C@@H](C(=O)N[C@@H](CCCN=C(N)N)C(=O)O)NC(=O)C(CCCNC(N)=O)NC(=O)[C@@H](CCCN=C(N)N)NC(=O)[C@H](Cc2ccc(O)cc2)NC1=O (stereo partly specified) | – | > 220000 and 140000 | – |
| C[C@H]1/C=C\[C@@H](CCCCN)NC(=O)[C@H](CCCCN)NC(=O)[C@@H](CCCN=C(N)N)NC(=O)[C@H](Cc2ccc(O)cc2)NC(=O)[C@@H](NC(=O)[C@H](Cc2ccc3ccccc3c2)NC(=O)[C@H](CCCN=C(N)N)NC(=O)[C@@H](N)CCCN=C(N)N)CSSC[C@@H](C(=O)N[C@@H](CCCN=C(N)N)C(N)=O)NC(=O)C(CCCNC(N)=O)NC(=O)[C@@H](CCCN=C(N)N)NC(=O)[C@H](Cc2ccc(O)cc2)NC1=O (stereo partly specified) | – | 12000 and 31000 | – |
| C[C@H]1/C=C\[C@@H](CCCCN)NC(=O)[C@H](CCCCN)NC(=O)[C@H](CCCN=C(N)N)NC(=O)[C@H](Cc2ccc(O)cc2)NC(=O)[C@@H](NC(=O)[C@H](Cc2c[nH]c3ccccc23)NC(=O)[C@H](CCCN=C(N)N)NC(=O)[C@@H](N)CCCN=C(N)N)CSSC[C@@H](C(=O)N[C@@H](CCCN=C(N)N)C(N)=O)NC(=O)[C@H](CCCNC(N)=O)NC(=O)[C@H](CCCN=C(N)N)NC(=O)[C@H](Cc2ccc(O)cc2)NC1=O | – | – | EC50 ([2]; Homo sapiens, MT4): 3.7 nM; EC50 ([2]; mt4): 2.9 nM; IC50 [5]: 5 nM |
